pEC50, pKi: −log10 of the molar value.
Key:
Mu-type opioid receptor [1] = biological target: T1, Mu-type opioid receptor (Homo sapiens, UniProt P35372); experiment: Displacement of [3H]DAMGO from human recombinant mu opioid receptor expressed in CHO cells after 2 hrs by liquid scintillation counting; type: cell-based
In short: (§1)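 Membranes from CHO cells stably transfected with human DOP, MOP or KOP receptor, in 50 mM Tris-HCl pH 7.4 with a protease inhibitor cocktail. The ~2 nM [3H]radioligand was displaced by 10 drug concentrations, in triplicate, for 2 hr at 25 °C, then filtered over GF/B. Nonspecific binding was set by 20 μM levallorphan (DADLE, DAMGO) or 1 μM (−)-U69,593 (U69,593). Ki (±SD) came from full curves, n=3.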

Mu-type opioid receptor [2] = biological target: T1, Mu-type opioid receptor; experiment: Displacement of [3H]DAMGO from human recombinant mu opioid receptor expressed in CHO cells at 10 uM after 2 hrs by liquid scintillation counting; type: cell-based
In short: (§2)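 Radioligand (~2 nM) competition on human opioid receptor CHO membranes in Tris-HCl pH 7.4, 2 hr at 25 °C, with GF/B filtration and scintillation counting. Results are percent of control produced by a single test drug concentration, 1 μM or 10 μM as the line states. Nonspecific binding was set by 20 μM levallorphan (DADLE, DAMGO) or 1 μM (−)-U69,593 (U69,593).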

[3] = biological target: T2, Delta-type opioid receptor (Homo sapiens, UniProt P41143); experiment: Displacement of [3H]DADLE from human recombinant delta opioid receptor expressed in CHO cells after 2 hrs by liquid scintillation counting; type: cell-based; in short: as §1
T2 sequence (P41143 whole entry): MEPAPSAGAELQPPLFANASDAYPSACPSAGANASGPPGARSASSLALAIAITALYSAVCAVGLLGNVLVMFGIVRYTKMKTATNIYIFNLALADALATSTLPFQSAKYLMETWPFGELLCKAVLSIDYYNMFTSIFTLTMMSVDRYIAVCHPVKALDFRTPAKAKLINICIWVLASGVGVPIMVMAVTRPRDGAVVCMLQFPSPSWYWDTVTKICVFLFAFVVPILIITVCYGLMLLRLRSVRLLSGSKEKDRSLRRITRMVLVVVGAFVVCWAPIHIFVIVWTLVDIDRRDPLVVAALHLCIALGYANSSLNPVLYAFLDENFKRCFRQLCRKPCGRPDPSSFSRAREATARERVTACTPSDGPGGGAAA

[4] = biological target: T2, Delta-type opioid receptor; experiment: Displacement of [3H]DADLE from human recombinant delta opioid receptor expressed in CHO cells at 1 uM after 2 hrs by liquid scintillation counting; type: cell-based; in short: as §2
[5] = biological target: T3, Kappa-type opioid receptor (Homo sapiens, UniProt P41145); experiment: Displacement of [3H]U69593 from human recombinant kappa opioid receptor expressed in CHO cells after 2 hrs by liquid scintillation counting; type: cell-based; in short: as §1
T3 sequence (P41145 whole entry): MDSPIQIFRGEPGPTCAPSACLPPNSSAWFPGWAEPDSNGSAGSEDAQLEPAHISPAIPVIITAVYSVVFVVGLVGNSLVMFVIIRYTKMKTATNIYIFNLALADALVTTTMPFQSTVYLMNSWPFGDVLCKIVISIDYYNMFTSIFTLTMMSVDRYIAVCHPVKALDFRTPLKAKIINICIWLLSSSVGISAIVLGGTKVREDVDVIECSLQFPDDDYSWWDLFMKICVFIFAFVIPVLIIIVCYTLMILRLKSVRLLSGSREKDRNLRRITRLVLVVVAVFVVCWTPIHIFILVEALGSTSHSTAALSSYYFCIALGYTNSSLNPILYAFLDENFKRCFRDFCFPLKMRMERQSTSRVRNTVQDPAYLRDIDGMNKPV

[6] = biological target: T2, Delta-type opioid receptor; experiment: Displacement of [3H]DADLE from human recombinant delta opioid receptor expressed in CHO cells at 10 uM after 2 hrs by liquid scintillation counting; type: cell-based; in short: as §2
[7] = Chemical solubility of the compound in THF; type: physicochemical
Rhesus monkey = experiment: In vivo binding affinity to kappa opioid receptor in iv dosed rhesus monkey assessed as rightward shift in serum prolactin level administered every 20 mins measured every 15 mins by immunoradiometric analysis; type: functional; settings: Macaca mulatta
In short: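 Chair-trained male rhesus monkeys received i.v. cumulative doses rising in 0.5 log steps every 20 min. Blood was sampled 15 min after each dose, after two baseline samples at −10 and −5 min. Serum prolactin was expressed as change from each subject's pre-injection baseline, as mean ±SEM. ED50 came from linear regression of mean dose-effect points spanning the ED50.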

[8] = biological target: T3, Kappa-type opioid receptor; experiment: Agonist activity at human recombinant kappa opioid receptor expressed in CHO cells assessed as [35S]GTP-gamma-S binding after 3 hrs by liquid scintillation counting; type: functional, cell-based
In short: (§3)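 hKOP-CHO membranes (50 μg protein) were incubated with 50 pM [35S]GTP-γ-S and 40 μM GDP. Final buffer was 50 mM Tris-HCl pH 7.4, 100 mM NaCl, 10 mM MgCl2, 1 mM EDTA, 1 mM DTT and 0.1% BSA. Incubation ran 3 hr at 25 °C. Nonspecific binding was set with 40 μM GTP-γ-S. Bound label was separated by vacuum filtration through GF/B and counted.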

[9] = biological target: T3, Kappa-type opioid receptor; experiment: Agonist activity at human recombinant kappa opioid receptor expressed in CHO cells assessed as [35S]GTP-gamma-S binding after 3 hrs by liquid scintillation counting relative to (-)U50488; type: functional, cell-based; in short: as §3
Mu-type opioid receptor [10] = biological target: T1, Mu-type opioid receptor; experiment: Displacement of [3H]DAMGO from human recombinant mu opioid receptor expressed in CHO cells at 1 uM after 2 hrs by liquid scintillation counting; type: cell-based; in short: as §2
[11] = biological target: T3, Kappa-type opioid receptor; experiment: Agonist activity at human recombinant kappa opioid receptor expressed in CHO cells assessed as calcium mobilization after 1 hrs by fluorescence analysis; type: functional, cell-based
In short: (§4)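 CHO cells stably expressing KOP receptor with Gαq16 were plated at 30,000 cells/well and grown overnight at 37 °C. They were loaded with Calcium 5 dye in HBSS with 20 mM HEPES, 0.25% BSA, 1% DMSO and probenecid for 1 h at 37 °C. Compounds were added at 10X after a ~17 sec baseline, and fluorescence (ex 485/em 525 nm) was read every 1.52 sec for 60 sec. EC50 and Emax are given ±SD.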

[12] = biological target: T3, Kappa-type opioid receptor; experiment: Agonist activity at human recombinant kappa opioid receptor expressed in CHO cells assessed as calcium mobilization after 1 hrs by fluorescence analysis relative to U69593; type: functional, cell-based; in short: as §4

T1 sequence (P35372 whole entry): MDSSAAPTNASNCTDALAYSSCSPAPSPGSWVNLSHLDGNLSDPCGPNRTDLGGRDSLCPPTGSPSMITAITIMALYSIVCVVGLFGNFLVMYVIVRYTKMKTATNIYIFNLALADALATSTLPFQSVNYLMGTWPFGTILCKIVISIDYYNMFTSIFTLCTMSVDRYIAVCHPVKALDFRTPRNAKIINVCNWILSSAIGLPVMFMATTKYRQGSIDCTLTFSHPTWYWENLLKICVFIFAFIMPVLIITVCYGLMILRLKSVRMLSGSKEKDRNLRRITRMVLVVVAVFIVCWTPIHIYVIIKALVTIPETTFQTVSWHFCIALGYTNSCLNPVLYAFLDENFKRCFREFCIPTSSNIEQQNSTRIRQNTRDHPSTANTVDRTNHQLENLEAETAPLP

COC(=O)[C@@H]1C[C@H](OC(C)=O)C(=O)[C@H]2[C@@]1(C)CC[C@H]1C(=O)O[C@H](C(=O)c3ccc(OC)cc3)C[C@]21C
pKi (Mu-type opioid receptor [1]): < 5.00
Activity (Mu-type opioid receptor [2]): 74%
pKi [3]: < 5.00
Activity [4]: 81%
pKi [5]: < 5.00

COC(=O)[C@@H]1C[C@H](OC(C)=O)C(=O)[C@H]2[C@@]1(C)CC[C@H]1C(=O)O[C@H](C(=O)c3cc4ccccc4s3)C[C@]21C
pKi (Mu-type opioid receptor [1]): < 5.00
Activity (Mu-type opioid receptor [2]): 58%
pKi [3]: < 5.00
Activity [6]: 95%
pKi [5]: 5.04

COC(=O)[C@@H]1C[C@H](OC(C)=O)C(=O)[C@H]2[C@@]1(C)CC[C@H]1C(=O)O[C@H](C(=O)c3ccoc3)C[C@]21C
pKi (Mu-type opioid receptor [1]): < 5.00
Activity (Mu-type opioid receptor [2]): 66%
pKi [3]: < 5.00
Activity [6]: 95%
pKi [5]: 6.82

COC(=O)[C@@H]1C[C@H](OC(C)=O)C(=O)[C@H]2[C@@]1(C)CC[C@H]1C(=O)O[C@H](C=O)C[C@]21C
solubility [7]: Insoluble

COC(=O)[C@@H]1C[C@H](OC(C)=O)C(=O)[C@H]2[C@@]1(C)CC[C@H]1C(=O)O[C@H](c3ccoc3)C[C@]21C [SALVINORIN A]
ED50 (Rhesus monkey): 0.0037 mg/kg

COC(=O)[C@@H]1C[C@H](OC(C)=O)C(=O)[C@H]2[C@@]1(C)CC[C@H]1C(=O)O[C@@H](c3ccoc3)C[C@]21C [12-EPI-SALVINORIN A]
Activity (Mu-type opioid receptor [2]): 72%
Activity [6]: 74%
ED50 (Rhesus monkey): 0.038 mg/kg

C/C=C\C(=O)[C@@H]1C[C@]2(C)[C@H]3C(=O)[C@@H](OC(C)=O)C[C@@H](C(=O)OC)[C@]3(C)CC[C@H]2C(=O)O1
pKi (Mu-type opioid receptor [1]): < 5.77
pKi [3]: < 5.30
pKi [5]: 6.49

COC(=O)[C@@H]1C[C@H](OC(C)=O)C(=O)[C@H]2[C@@]1(C)CC[C@H]1C(=O)O[C@H](C(=O)c3cccs3)C[C@]21C
pEC50 [8]: 5.79
pKi (Mu-type opioid receptor [1]): < 5.00
Activity (Mu-type opioid receptor [2]): 65%
pKi [3]: < 5.00
Activity [6]: 99%
pKi [5]: 7.44
Emax [9]: 95%

COC(=O)[C@@H]1C[C@H](OC(C)=O)C(=O)[C@H]2[C@@]1(C)CC[C@H]1C(=O)O[C@H](C(=O)c3ccsc3)C[C@]21C
pEC50 [8]: 6.21
pKi (Mu-type opioid receptor [1]): 5.60
pKi [3]: < 5.00
Activity [6]: 88%
pKi [5]: 7.51
Emax [9]: 88%

COC(=O)[C@@H]1C[C@H](OC(C)=O)C(=O)[C@H]2[C@@]1(C)CC[C@H]1C(=O)O[C@H](C(=O)c3ccc(O)cc3)C[C@]21C
pKi (Mu-type opioid receptor [1]): < 5.00
Activity (Mu-type opioid receptor [2]): 93%
pKi [3]: < 5.00
Activity [6]: 100%
pKi [5]: 5.07

COC(=O)[C@@H]1C[C@H](OC(C)=O)C(=O)[C@H]2[C@@]1(C)CC[C@H]1C(=O)O[C@H](C(=O)c3csc4ccccc34)C[C@]21C
pKi (Mu-type opioid receptor [1]): < 6.00
Activity (Mu-type opioid receptor [10]): 60%
pKi [3]: < 6.00
Activity [4]: 56%
pKi [5]: < 5.00

COC(=O)[C@@H]1C[C@H](OC(C)=O)C(=O)[C@H]2[C@@]1(C)CC[C@H]1C(=O)O[C@H](C(=O)c3cccc(OC(F)(F)F)c3)C[C@]21C
pKi (Mu-type opioid receptor [1]): 5.32
pKi [3]: < 6.00
Activity [4]: 37%
pKi [5]: < 5.00

COC(=O)[C@@H]1C[C@H](OC(C)=O)C(=O)[C@H]2[C@@]1(C)CC[C@H]1C(=O)O[C@H](c3ccco3)C[C@]21C
pEC50 [8]: 6.85
pKi (Mu-type opioid receptor [1]): < 6.00
Activity (Mu-type opioid receptor [10]): 81%
pKi [3]: < 5.00
Activity [4]: 99%
Emax [9]: 104%
pEC50 [11]: 7.91
Emax [12]: 97%
